The target in assay [1] is Amyloid-beta precursor protein (Homo sapiens) (UniProt P05067). Put plainly: Inhibition of amyloid beta (1 to 42) (unknown origin) aggregation assessed as reduction in intensity of fluorescence plateau of aggregation at 100 uM using compound dissolved in DMSO measured after 42 hrs by Thioflavin T fluorescence assay relative to control. More on the design: scale not given: the % may be the effect or the level left. The essentials:
(§1)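 Aβ1-42 dissolved in 1% aqueous ammonia at 1 mM, diluted to 0.2 mM in 10 mM Tris-HCl, 100 mM NaCl pH 7.4 just before use. Final 10 µM peptide added to 40 µM ThT with compound (final DMSO 0.5% v/v), room temperature. Triplicate wells, ex/em 440/480 nm for 42 h, read 2–4 times on different days. t1/2 extension and plateau F reduction are computed as % of peptide-alone values.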

Assay [2] has the same target. Put plainly: Inhibition of amyloid beta (1 to 42) (unknown origin) aggregation assessed as increase in time of half-life of aggregation at 10 uM using compound dissolved in DMSO measured after 42 hrs by Thioflavin T fluorescence assay relative to control. More on the design: scale not given: the % may be the effect or the level left. The essentials: as §1
Assay [3] has the same target. Put plainly: Inhibition of amyloid beta (1 to 42) (unknown origin) aggregation assessed as reduction in intensity of fluorescence plateau of aggregation at 10 uM using compound dissolved in DMSO measured after 42 hrs by Thioflavin T fluorescence assay relative to control. More on the design: scale not given: the % may be the effect or the level left. The essentials:
as §1

Assay [4] shares this target. Put plainly: Inhibition of amyloid beta (1 to 42) (unknown origin) aggregation assessed as increase in time of half-life of aggregation at 100 uM using compound dissolved in DMSO measured after 42 hrs by Thioflavin T fluorescence assay relative to control. The arrangement: scale not given: the % may be the effect or the level left. Put shortly:
as §1

The target is the same in assay [5]. As to the kind of experiment: Inhibition of amyloid beta (1 to 42) (unknown origin) oligomerization assessed as amyloid beta monomer level at 100 uM after 6 hrs by capillary electrophoresis method (reference value: 4%). The arrangement: scale not given: the % may be the effect or the level left. The essentials:
(§2)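 Aβ1-42 reconstituted at 100 µM final in 20 mM phosphate pH 7.4 with 2.5% v/v DMSO (compound stock or control), compound at 10:1 ratio. Profiles taken at 0, 2, 6 and 12 h. CE in fused silica capillary, 80 mM phosphate pH 7.4, −30 kV, 20°C, UV 190 nm. Monomer peak area is related to that of peptide alone at 0 h.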

The target is the same in assay [6]. Put plainly: Inhibition of amyloid beta (1 to 42) (unknown origin) oligomerization assessed as increase in amyloid beta monomer level at 100 uM up to 2 hrs by capillary electrophoresis method. Put shortly: as §2
Assay [7] has the same target. As to the kind of experiment: Inhibition of amyloid beta (1 to 42) (unknown origin) aggregation assessed as reduction in intensity of fluorescence plateau of aggregation at 1 uM using compound dissolved in DMSO measured after 42 hrs by Thioflavin T fluorescence assay relative to control. More on the design: scale not given: the % may be the effect or the level left. The essentials: as §1

For assay [8] the target is unchanged. As to the kind of experiment: Inhibition of amyloid beta (1 to 42) (unknown origin) aggregation assessed as increase in time of half-life of aggregation at 1 uM using compound dissolved in DMSO measured after 42 hrs by Thioflavin T fluorescence assay relative to control. Put shortly: as §1
The target is the same in assay [9]. Put plainly: Inhibition of amyloid beta (1 to 42) (unknown origin) aggregation assessed as reduction in intensity of fluorescence plateau of aggregation at 100 uM using compound dissolved in water measured after 42 hrs by Thioflavin T fluorescence assay relative to control. More on the design: scale not given: the % may be the effect or the level left. Put shortly: (§3)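 ThT kinetics of 10 µM Aβ1-42 (from 1 mM ammonia stock, diluted in 10 mM Tris-HCl, 100 mM NaCl, pH 7.4) with 40 µM ThT at room temperature. Compound is dissolved in water (0.5% v/v) rather than DMSO and used at 10:1 compound/peptide. Fluorescence 440/480 nm over 42 h. t1/2 and plateau F are expressed as % change versus peptide alone.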

Assay [10] shares this target. As to the kind of experiment: Inhibition of amyloid beta (1 to 42) (unknown origin) aggregation at 1 to 100 uM treated immediately or 3 hrs after fibrillization kinetics by Thioflavin T fluorescence assay. The essentials: (§4)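 Same ThT set-up (10 µM Aβ1-42, 40 µM ThT, Tris-HCl/NaCl pH 7.4, room temperature, 440/480 nm), except compound is added at the start of kinetics or 3, 19 or 44 h after it. Tested at 1:1 and 10:1 compound/peptide ratios.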

Assay [11] shares this target. Put plainly: Inhibition of amyloid beta (1 to 42) (unknown origin) aggregation at 100 uM after 42 hrs by uranyl acetate staining based transmission electron microscopic method. The essentials:
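Samples are prepared as for ThT: 10 µM Aβ1-42 in 10 mM Tris-HCl, 100 mM NaCl pH 7.4, ±100 µM compound, incubated 42 h. Aliquots adsorbed 2 min on 300-mesh carbon grids, washed, dried, negatively stained 45 s and imaged by TEM.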

The target is the same in assay [12]. Put plainly: Inhibition of amyloid beta (1 to 42) (unknown origin) aggregation at 1 to 100 uM treated at 19 to 44 hrs after fibrillization kinetics by Thioflavin T fluorescence assay. The essentials:
as §4

For assay [13] the target is unchanged. Put plainly: Inhibition of amyloid beta (1 to 42) (unknown origin) oligomerization assessed as amyloid beta monomer level at 100 uM after 12 hrs by capillary electrophoresis method (reference value: 0%). More on the design: scale not given: the % may be the effect or the level left. Put shortly:
as §2

Assay [14] shares this target. As to the kind of experiment: Inhibition of amyloid beta (1 to 42) (unknown origin) aggregation assessed as increase in time of half-life of aggregation at 100 uM using compound dissolved in water measured after 42 hrs by Thioflavin T fluorescence assay relative to control. The arrangement: scale not given: the % may be the effect or the level left. The essentials: as §3

Structures are written as SMILES. Calls of active or inactive are those of the source. The rule behind the calls is not given here.

Amyloid-beta precursor protein (Homo sapiens), sequence (P05067 whole entry): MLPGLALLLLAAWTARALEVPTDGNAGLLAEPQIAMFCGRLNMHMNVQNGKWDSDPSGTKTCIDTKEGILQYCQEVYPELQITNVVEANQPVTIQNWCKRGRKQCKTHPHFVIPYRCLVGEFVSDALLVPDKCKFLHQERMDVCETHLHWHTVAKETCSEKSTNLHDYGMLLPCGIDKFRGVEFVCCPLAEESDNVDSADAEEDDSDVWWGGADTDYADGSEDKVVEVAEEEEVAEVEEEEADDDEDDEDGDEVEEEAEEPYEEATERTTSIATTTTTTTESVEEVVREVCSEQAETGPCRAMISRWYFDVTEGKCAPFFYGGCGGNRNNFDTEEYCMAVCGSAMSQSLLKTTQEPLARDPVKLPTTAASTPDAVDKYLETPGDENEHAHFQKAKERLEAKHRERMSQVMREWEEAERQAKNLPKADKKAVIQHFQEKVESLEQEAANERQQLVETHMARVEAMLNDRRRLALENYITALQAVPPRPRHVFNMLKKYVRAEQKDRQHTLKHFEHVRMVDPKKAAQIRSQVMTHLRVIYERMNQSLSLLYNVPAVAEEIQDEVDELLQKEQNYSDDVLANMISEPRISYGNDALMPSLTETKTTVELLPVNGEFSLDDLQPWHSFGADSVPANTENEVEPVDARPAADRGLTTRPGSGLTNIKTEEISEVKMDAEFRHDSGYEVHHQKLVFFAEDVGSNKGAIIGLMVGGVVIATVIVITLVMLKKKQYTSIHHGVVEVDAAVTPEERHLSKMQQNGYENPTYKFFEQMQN

On to `CSCC[C@H](NC(=O)[C@H](CC(C)C)NC(=O)CN)C(=O)N[C@H](C(=O)NCC(=O)N1CC[C@@H](NS(=O)(=O)c2ccc(C)cc2)[C@H](N2CCC[C@H]2C(=O)N[C@@H](CCCCN)C(=O)N[C@@H](CC(C)C)C(=O)N[C@H](C(=O)N[C@@H](Cc2ccccc2)C(=O)N[C@@H](Cc2ccccc2)C(N)=O)C(C)C)C1)C(C)C`, for which the Activity in assay [1] turned out to be 97%; in assay [3] it was 90%. Besides, the result in assay [2] and in [4] was inactive.
In the case of `COc1ccc(NC(C)=O)cc1C(=O)NNC(=O)[C@H](CCCCN)NC(=O)[C@@H]1CCCN1[C@@H]1CN(C(=O)[C@@H](NC(=O)[C@H](C)N)C(C)C)CC[C@H]1NS(=O)(=O)c1ccc(C)cc1`, the Activity was determined as 49% in [5]; 66% in assay [1]; 38% in assay [7]; 81% in assay [9]; 36% in [2]; 38% in assay [3]. Also, the Activity in [4] is 76%; in [13], 31%; in [14], 96%. In addition, the inhibition result in assay [6] and in assay [12] was “inactive” throughout. In assay [8], the result was inactive. In addition, the inhibition result in assay [10] and in [11] was “Active” throughout.
Regarding `COc1ccc(NC(C)=O)cc1C(=O)NNC(=O)[C@H](CCCCN)NC(=O)[C@@H]1CCCN1[C@@H]1CN(C(=O)[C@@H](NC(=O)[C@H](C)NC(=O)[C@@H](N)C(C)C)C(C)C)CC[C@H]1NS(=O)(=O)c1ccc(C)cc1`, the Activity is 32% in assay [1], 35% in assay [9], 30% in assay [4] and 58% in assay [14]. Further, the result in assay [7], in [8], in [2] and in [3] was inactive.
Regarding `COC(=O)[C@@H]1CCCN1[C@@H]1CNCC[C@H]1NS(=O)(=O)c1ccc(C)cc1`, the Activity in [1] is 23%. The outcome in assay [2], in assay [3] and in [4] was inactive.
With `COc1ccc(NC(C)=O)cc1C(=O)NNC(=O)[C@H](CCCCNC(=O)OCc1ccccc1)NC(=O)[C@@H]1CCCN1[C@@H]1CN(C(=O)[C@@H](NC(=O)[C@H](C)NC(=O)OC(C)(C)C)C(C)C)CC[C@H]1NS(=O)(=O)c1ccc(C)cc1`, the outcome in assay [1], in [2], in assay [3] and in assay [4] was inactive.
As to `COc1ccc(NC(C)=O)cc1C(=O)NNC(=O)[C@H](CCCCN)NC(=O)[C@@H]1CCCN1[C@@H]1CN(C(=O)[C@@H](NC(=O)[C@H](C)N)C(C)C)CC[C@H]1NC(=O)OC(C)(C)C`, the Activity in [1] was 43%; in assay [2], 13%; in assay [4] it was 29%. In addition, in assay [3], the outcome was inactive.
The like results for `COc1ccc(NC(C)=O)cc1C(=O)NNC(=O)[C@H](CCCCN)NC(=O)[C@@H]1CCCN1[C@@H]1CN(C(=O)[C@@H](NC(=O)[C@H](C)NC(=O)OC(C)(C)C)C(C)C)CC[C@H]1NS(=O)(=O)c1ccc(C)cc1` were, in that order, “inactive”, 23%, 59% and “inactive”.
The corresponding values for `COc1ccc(NC(C)=O)cc1C(=O)NNC(=O)[C@H](CCCCN)NC(=O)[C@@H]1CCCN1[C@@H]1CN(C(=O)[C@@H](NC(=O)[C@H](C)N)C(C)C)CC[C@H]1N` are 18%, “inactive”, “inactive” and “inactive”.
As to `COc1ccc(NC(C)=O)cc1C(=O)NNC(=O)[C@H](CCCCN)NC(=O)[C@@H]1CCCN1[C@@H]1CN(C(=O)[C@@H](NC(=O)[C@H](C)N)C(C)C)CC[C@H]1NS(=O)(=O)c1ccc(N)cc1`, the Activity in [1] turned out to be 54%; in assay [2], 27%; in assay [4], 56%. Further, the result in [3] was inactive. In addition, the inhibition entry in [11] is “Active”.
